# According to publication PMC3769332 (Molecular & Cellular Proteomics : MCP, 2013):
# Ends that are not written are not given here.
# T1: SCRIB_3 (Homo sapiens, UniProt Q14160)
# T1 sequence (Q14160 1004-1093 limits assumed): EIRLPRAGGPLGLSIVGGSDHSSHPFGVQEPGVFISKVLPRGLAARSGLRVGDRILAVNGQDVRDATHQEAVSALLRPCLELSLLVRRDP
# T2: GST-Scrib PDZ3 (human, UniProt Q14160 994-1103)
# T2 sequence (looked up): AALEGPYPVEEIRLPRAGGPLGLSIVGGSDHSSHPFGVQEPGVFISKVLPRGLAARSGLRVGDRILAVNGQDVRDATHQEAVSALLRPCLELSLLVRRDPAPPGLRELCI
# B1: GFP-Vangl2: GFP fusion of Vangl2 overexpressed in cells (protein)
# chain: MDTESQYSGYSYKSGHSRSSRKHRDRRDRHRSKSRDGGRGDKSVTIQAPGEPLLDNESTRGDERDDNWGETTTVVTGTSEHSISHDDLTRIAKDMEDSVPLDCSRHLGVAAGATLALLSFLTPLAFLLLPPLLWREELEPCGTACEGLFISVAFKLLILLLGSWALFFRRPKASLPRVFVLRALLMVLVFLLVVSYWLFYGVRILDARERSYQGVVQFAVSLVDALLFVHYLAVVLLELRQLQPQFTLKVVRSTDGASRFYNVGHLSIQRVAVWILEKYYHDFPVYNPALLNLPKSVLAKKVSGFKVYSLGEENSTNNSTGQSRAVIAAAARRRDNSHNEYYYEEAEHERRVRKRRARLVVAVEEAFTHIKRLQEEEQKNPREVMDPREAAQAIFASMARAMQKYLRTTKQQPYHTMESILQHLEFCITHDMTPKAFLERYLAAGPTIQYHKERWLAKQWTLVSEEPVTNGLKDGIVFLLKRQDFSLVVSTKKVPFFKLSEEFVDPKSHKFVMRLQSETSV
# B2: HA-tagged Vangl2: HA-tagged Vangl2 expressed in HEK 293T cells (protein)
# chain: B1 chain
# B3: GFP-Vangl2ΔTSV: GFP-Vangl2 with deletion of the classical PDZ binding motif (protein)
# chain: MDTESQYSGYSYKSGHSRSSRKHRDRRDRHRSKSRDGGRGDKSVTIQAPGEPLLDNESTRGDERDDNWGETTTVVTGTSEHSISHDDLTRIAKDMEDSVPLDCSRHLGVAAGATLALLSFLTPLAFLLLPPLLWREELEPCGTACEGLFISVAFKLLILLLGSWALFFRRPKASLPRVFVLRALLMVLVFLLVVSYWLFYGVRILDARERSYQGVVQFAVSLVDALLFVHYLAVVLLELRQLQPQFTLKVVRSTDGASRFYNVGHLSIQRVAVWILEKYYHDFPVYNPALLNLPKSVLAKKVSGFKVYSLGEENSTNNSTGQSRAVIAAAARRRDNSHNEYYYEEAEHERRVRKRRARLVVAVEEAFTHIKRLQEEEQKNPREVMDPREAAQAIFASMARAMQKYLRTTKQQPYHTMESILQHLEFCITHDMTPKAFLERYLAAGPTIQYHKERWLAKQWTLVSEEPVTNGLKDGIVFLLKRQDFSLVVSTKKVPFFKLSEEFVDPKSHKFVMRLQSE
# How the values were obtained:
# [1] = system: Xenopus embryo; assay: Neural tube closure in Xenopus embryos; format: in vivo, Xenopus laevis; details: MO injected in dorsal blastomeres at 4- to 8-cell stage
# [2] = system: Scrib PDZ1; assay: HTRF peptide binding to Scrib PDZ1; set-up: species or system human
# [3] = target: T1, SCRIB_3; assay: HTRF peptide-GST-PDZ binding
# [4] = target: T2, GST-Scrib PDZ3; assay: AlphaScreen or HTRF
# [5] = system: MEF^Crc/Crc; assay: Boyden chamber cell migration, MEF Crc/Crc; format: cell-based, mouse; details: MEFs deficient for Scrib, serum-induced
# [6] = system: T47D cells; assay: Boyden chamber cell migration, T47D; format: cell-based; details: stimulation with 1 nM HRG, 12 h
# How it was run: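 Transwell migration through 8-μm pore polycarbonate membranes, underside coated with 25 μg/ml rat-tail collagen I. T47D cells were lipofectamine-transfected with pEGFP, pEGFP-Vangl2 or mutants, serum-starved 16 h, and seeded in the top chamber. The bottom chamber held medium with or without HRG for 12 h. Non-migrated cells were scraped off; migrated cells were fixed in 4% formaldehyde, crystal violet-stained (0.1%) and counted. Fold change, three independent experiments summed.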
# [7] = system: GST fused to the four Scrib PDZ domains; assay: GST-Scrib PDZ pull-down; format: binding, human; details: pull-down on transfected HEK 293T extracts
# [8] = system: Scrib PDZ3 domain; assay: GST-Scrib PDZ pull-down, individual domain; format: binding, human; details: pull-down on HEK 293T extracts
# [9] = system: wild-type MEFs; assay: Boyden chamber cell migration, wild-type MEF; format: cell-based, mouse; details: serum-induced
# How it was run: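 MEFs, wild-type or Crc/Crc, nucleofected transiently with GFP or GFP-Vangl2, then serum-starved 16 h and plated in the upper chamber of 8-μm pore polycarbonate transwells. Filter underside coated with human fibronectin ([…]). Serum (FCS) served as chemoattractant. Migrated cells were fixed in 4% formaldehyde, stained with 0.1% crystal violet and counted. Mann–Whitney U test versus control.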
# [10] = system: Scrib PDZ4; assay: GST-Scrib PDZ pull-down, individual domain; format: binding, human; details: pull-down on HEK 293T extracts
# [11] = system: SNX27; assay: Co-affinity purification with SNX27, HEK 293T; format: cell-based; details: streptavidin affinity purification, Western blot
molecule,measurement,setting,value
SNX27 MO: morpholino 5′-TCCCCCTCCTCGTCCGCCATCTTTT-3′ targeting SNX27 translation initiation (all phosphorodiamidate morpholino (PMO)),neural tube closure,[1],neural tube closure was strongly impaired in a dose-dependent manner
H-VLKNMNDPAWDETNL-OH [βPIX],binding to Scrib PDZ1,[2],strongly bound
same,binding to Scrib PDZ3,[3]; HTRF,able to bind
KSHKFVMRLQSETSV [Vangl2],EC50,[3],13 µM
VLKNMNDPAWDETNL [soluble non-biotinylated βPIX carboxy-terminal peptide (HTRF)],EC50,[4],8 µM
MSCCRSSRTRRETQL [synthetic E6 carboxy-terminal peptide],EC50,[4],0.4 µM
B1,effect on cell migration,[5],not significantly affected relative to control conditions
same,effect on cell migration,[6],increased cell migration
same,effect on cell migration,[6]; listed as GFP-Vangl2^Lp,did not affect this increased cell migration
same,binding to GST-Scrib PDZ1-4,[7],efficient binding
same,binding to individual GST-Scrib PDZ3,[8],most efficient
same,effect on cell migration,[9],increased cell migration
same,binding to individual GST-Scrib PDZ4,[10],some weak binding
B2,interaction with SNX27,[11],interacts
B3,effect on cell migration,[6],in contrast to the deletion of the classical PDZ binding motif
